Experimental data pooled from the literature.
Cell line: MCF7
Effect on: cell growth or viability

The IC50 of `O=C(NCc1ccc(C(F)(F)F)cc1)c1cn(Cc2ccc(Cl)cc2)c2ccc(Oc3ccccc3)cc2c1=O` is reported as 109 µM (MTT; 48 h).
`Fc1ccc2c(-c3nc(Cc4ccccc4)cs3)nn(Cc3ccc(Cl)cc3Cl)c2c1` gave an IC50 of 32.9 µM (48 h).
`CC(=O)c1c(C)c2cnc(Nc3ccc(C4CCN(CCS(C)(=O)=O)CC4)cn3)nc2n(C2CCCC2)c1=O` has an IC50 of 0.143 µM (ATP luminescence; 72 h).
For `O=C(NCc1ccc(F)cc1)c1cn(Cc2ccc(F)cc2)c2ccc(Oc3ccccc3)cc2c1=O`, the IC50 was 327 µM (MTT; 48 h).
`CC[C@H](C)[C@@H]([C@@H](CC(=O)N1CCC[C@H]1[C@H](OC)[C@@H](C)C(=O)N[C@H](C)[C@@H](O)c1ccccc1)OC)N(C)C(=O)[C@@H](NC(=O)[C@@H](NC)C(C)C)C(C)C` has an IC50 of 0.0106 µM (CCK-8).
For `COc1c(C)c2c(c(O)c1C/C=C(\C)CCC(=O)O)C(=O)OC2`, the IC50 was 0.741 µM.
For `C#CCn1c(C(=O)/C=C/c2ccc(F)cc2)nc2ccccc21`, the IC50 was 2.48 µM (LDH; 48 h).
With `O=C(NCc1ccc(C(F)(F)F)cc1)c1cn(Cc2ccc(F)cc2)c2ccc(Oc3ccccc3)cc2c1=O` the IC50 was 183 µM (MTT; 48 h).
The IC50 of `N.N.[Cl][Pt][Cl]` is reported as 27.8 µM (MTT; 48 h).
With `CC[C@@]1(O)C(=O)OCc2c1cc1n(c2=O)Cc2cc3ccccc3nc2-1` the IC50 was 0.067 µM (SRB; 48 h).
With `CC(=O)N[C@H]1[C@@H](O[C@@H]2O[C@H](C[C@@H](O)[C@H]3O[C@@H](n4ccc(=O)[nH]c4=O)[C@H](O)[C@@H]3O)[C@H](O)[C@H](O)[C@H]2NC(=O)/C=C/CCCCCCCCCC(C)C)O[C@H](CO)[C@@H](O)[C@@H]1O` the IC50 was 0.52 µM (WST-1).
With `O=C(NCc1ccc(Cl)cc1)c1cn(Cc2ccc(Cl)cc2)c2ccc(Oc3ccccc3)cc2c1=O` the IC50 was 481 µM (MTT; 24 h).
The IC50 of `N.N.[Cl][Pt][Cl]` is reported as 46.1 µM (MTT).
With `c1ccc([Se][Au]=[c]2n(C3CCCCC3)ccn2C2CCCCC2)cc1` the IC50 was 1 µM (crystal violet).
With `Cc1ccc(CNC(=O)c2cn(Cc3ccc(Cl)cc3)c3ccc(Oc4ccccc4)cc3c2=O)cc1` the IC50 was over 500 µM (MTT; 24 h).
`N.N.[Cl][Pt][Cl]` gave an IC50 of 61.6 µM (MTT; 72 h).
